How the values were obtained:
[1] = biological target: Aldo-keto reductase family 1 member B1 (Rattus norvegicus, UniProt P07943); experiment: Inhibitory concentration to aldose reductase (ALR-2) obtained from rat lens
Rattus norvegicus [2] = species: Rattus norvegicus; experiment: Effect of the treatment on day 14 with ophthalmic solution (3%)on development of nuclear cataract in severely galactosemic rats; type: functional
Method in brief: (§1)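 Sprague Dawley albino rats (45-55 g), 15 per group of equal average body weight, fed 50% D-galactose diet with ad libitum food and water. Eyedrops given four times daily in the precorneal region, starting 1 day before the switch to galactose chow. Vehicle controls were run on galactose and on normal diet. Lenses were checked by slit-lamp after 1% atropine mydriasis, and animals with nuclear cataract (central white opacity) were counted.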

Rattus norvegicus [3] = species: Rattus norvegicus; experiment: Effect of the treatment on day 13 with ophthalmic solution (3%)on development of nuclear cataract in severely galactosemic rats; type: functional; method in brief: as §1
Rattus norvegicus [4] = species: Rattus norvegicus; experiment: Effect of the treatment on day 17 with ophthalmic solution (3%)on development of nuclear cataract in severely galactosemic rats; type: functional; method in brief: as §1
Rattus norvegicus [5] = species: Rattus norvegicus; experiment: Effect of the treatment on day 18 with ophthalmic solution (3%)on development of nuclear cataract in severely galactosemic rats; type: functional; method in brief: as §1
Rattus norvegicus [6] = species: Rattus norvegicus; experiment: Effect of the treatment on day 12 with ophthalmic solution (3%)on development of nuclear cataract in severely galactosemic rats; type: functional; method in brief: as §1
Rattus norvegicus [7] = species: Rattus norvegicus; experiment: Effect of the treatment on day 21 with ophthalmic solution (3%) on development of nuclear cataract in severely galactosemic rats; type: functional; method in brief: as §1
Rattus norvegicus [8] = species: Rattus norvegicus; experiment: Effect of the treatment on day 19 with ophthalmic solution (3%)on development of nuclear cataract in severely galactosemic rats; type: functional; method in brief: as §1
Rattus norvegicus [9] = species: Rattus norvegicus; experiment: Effect of the treatment on day 15 with ophthalmic solution (3%)on development of nuclear cataract in severely galactosemic rats; type: functional; method in brief: as §1
Rattus norvegicus [10] = species: Rattus norvegicus; experiment: Effect of the treatment on day 16 with ophthalmic solution (3%)on development of nuclear cataract in severely galactosemic rats; type: functional; method in brief: as §1
Rattus norvegicus [11] = species: Rattus norvegicus; experiment: Effect of the treatment on day 11 with ophthalmic solution (3%)on development of nuclear cataract in severely galactosemic rats; type: functional; method in brief: as §1
Rattus norvegicus [12] = species: Rattus norvegicus; experiment: Effect of the treatment on day 20 with ophthalmic solution (3%)on development of nuclear cataract in severely galactosemic rats; type: functional; method in brief: as §1
Rattus norvegicus [13] = species: Rattus norvegicus; experiment: Effect of the treatment on day 19 with ophthalmic solution (1%)on development of nuclear cataract in severely galactosemic rats; type: functional; method in brief: as §1
Rattus norvegicus [14] = species: Rattus norvegicus; experiment: Effect of the treatment on day 12 with ophthalmic solution (1%)on development of nuclear cataract in severely galactosemic rats; type: functional; method in brief: as §1
Rattus norvegicus [15] = species: Rattus norvegicus; experiment: Effect of the treatment on day 11 with ophthalmic solution (1%)on development of nuclear cataract in severely galactosemic rats; type: functional; method in brief: as §1
Rattus norvegicus [16] = species: Rattus norvegicus; experiment: Effect of the treatment on day 13 with ophthalmic solution (1%)on development of nuclear cataract in severely galactosemic rats; type: functional; method in brief: as §1
Rattus norvegicus [17] = species: Rattus norvegicus; experiment: Effect of the treatment on day 20 with ophthalmic solution (1%)on development of nuclear cataract in severely galactosemic rats; type: functional; method in brief: as §1
Rattus norvegicus [18] = species: Rattus norvegicus; experiment: Effect of the treatment on day 15 with ophthalmic solution (1%)on development of nuclear cataract in severely galactosemic rats; type: functional; method in brief: as §1
Rattus norvegicus [19] = species: Rattus norvegicus; experiment: Effect of the treatment on day 14 with ophthalmic solution (1%)on development of nuclear cataract in severely galactosemic rats; type: functional; method in brief: as §1
Rattus norvegicus [20] = species: Rattus norvegicus; experiment: Effect of the treatment on day 17 with ophthalmic solution (1%)on development of nuclear cataract in severely galactosemic rats; type: functional; method in brief: as §1
Rattus norvegicus [21] = species: Rattus norvegicus; experiment: Effect of the treatment on day 16 with ophthalmic solution (1%)on development of nuclear cataract in severely galactosemic rats; type: functional; method in brief: as §1
Rattus norvegicus [22] = species: Rattus norvegicus; experiment: Effect of the treatment on day 21 with ophthalmic solution (1%) on development of nuclear cataract in severely galactosemic rats; type: functional; method in brief: as §1
Rattus norvegicus [23] = species: Rattus norvegicus; experiment: Effect of the treatment on day 18 with ophthalmic solution (1%)on development of nuclear cataract in severely galactosemic rats; type: functional; method in brief: as §1

## O=C(O)Cn1nc2n(Cc3ccc(F)c(F)c3)c3ccccc3n2c(=O)c1=O
[1]
  IC50: 4.42 µM

## O=C(O)CN/N=c1\n(Cc2ccc(Cl)cc2)c2ccccc2n1C(=O)C(=O)O
[1]
  IC50: 10 µM

## COc1ccc(Cn2/c(=N\NCC(=O)O)n(C(=O)C(=O)O)c3ccccc32)cc1
[1]
  IC50: 44.5 µM

## O=C(O)CN/N=c1\n(Cc2ccc(Br)cc2F)c2ccccc2n1C(=O)C(=O)O
[1]
  IC50: 12.5 µM

## Cn1/c(=N\NCC(=O)O)n(C(=O)C(=O)O)c2ccccc21
[1]
  IC50: 109 µM

## O=C(O)CN/N=c1\n(Cc2ccccc2)c2ccccc2n1C(=O)C(=O)O
[1]
  IC50: 4.5 µM

## O=C(O)Cn1nc2n(Cc3ccc(F)cc3)c3ccccc3n2c(=O)c1=O
[1]
  IC50: 4.58 µM

## CCCn1c2ccccc2n2c(=O)c(=O)n(CC(=O)O)nc12
[1]
  IC50: 37.2 µM

## O=C(O)Cn1nc2n(Cc3ccc(Br)cc3F)c3ccccc3n2c(=O)c1=O
[1]
  IC50: 4.47 µM

## O=C(O)CN/N=c1\n(Cc2ccc(C(F)(F)F)cc2)c2ccccc2n1C(=O)C(=O)O
[1]
  IC50: 2.63 µM

## Cc1ccc(Cn2c3ccccc3n3c(=O)c(=O)n(CC(=O)O)nc23)cc1
[1]
  IC50: 13.3 µM

## O=C(O)Cc1nnc2nc3ccccc3n2c1O
[1]
  IC50: 35.9 µM

## O=C(O)Cn1nc2n(Cc3ccc(C(F)(F)F)cc3)c3ccccc3n2c(=O)c1=O
[1]
  IC50: 23.9 µM

## CC(C)OC(=O)Cn1nc2n(Cc3ccccc3)c3ccccc3n2c(=O)c1=O
Rattus norvegicus [2]
  Nuclear cataract: 10%
Rattus norvegicus [3]
  Nuclear cataract: 10%
Rattus norvegicus [4]
  Nuclear cataract: 10%
Rattus norvegicus [5]
  Nuclear cataract: 40%
Rattus norvegicus [6]
  Nuclear cataract: 10%
Rattus norvegicus [7]
  Nuclear cataract: 40%
Rattus norvegicus [8]
  Nuclear cataract: 40%
Rattus norvegicus [9]
  Nuclear cataract: 10%
Rattus norvegicus [10]
  Nuclear cataract: 10%
Rattus norvegicus [11]
  Nuclear cataract: 0%
Rattus norvegicus [12]
  Nuclear cataract: 40%

## Cn1c2ccccc2n2c(=O)c(CC(=O)O)nnc12
[1]
  IC50: 17 µM

## O=C(O)Cn1nc2n(Cc3ccc(Cl)cc3)c3ccccc3n2c(=O)c1=O
[1]
  IC50: 4.15 µM

## O=C(O)CN/N=c1\n(Cc2ccc(F)c(F)c2)c2ccccc2n1C(=O)C(=O)O
[1]
  IC50: 9.72 µM

## COc1ccc(Cn2c3ccccc3n3c(=O)c(=O)n(CC(=O)O)nc23)cc1
[1]
  IC50: 42.6 µM

## O=C(O)CN/N=c1\n(CC(=O)O)c2ccccc2n1C(=O)C(=O)O
[1]
  IC50: 236 µM

## O=C(O)Cn1nc2n(Cc3ccccc3)c3ccccc3n2c(=O)c1=O
Rattus norvegicus [2]
  Nuclear cataract: 10%
Rattus norvegicus [3]
  Nuclear cataract: 0%
Rattus norvegicus [4]
  Nuclear cataract: 10%
Rattus norvegicus [5]
  Nuclear cataract: 40%
Rattus norvegicus [6]
  Nuclear cataract: 0%
Rattus norvegicus [7]
  Nuclear cataract: 50%
Rattus norvegicus [8]
  Nuclear cataract: 40%
Rattus norvegicus [9]
  Nuclear cataract: 10%
Rattus norvegicus [10]
  Nuclear cataract: 10%
[1]
  IC50: 0.36 µM
Rattus norvegicus [11]
  Nuclear cataract: 0%
Rattus norvegicus [12]
  Nuclear cataract: 50%

## O=C(O)CN/N=c1\n(Cc2ccc(F)cc2)c2ccccc2n1C(=O)C(=O)O
[1]
  IC50: 14.8 µM

## Cn1c2ccccc2n2c(=O)c(=O)n(CC(=O)O)nc12
[1]
  IC50: 24.8 µM

## O=C(O)Cn1nc2n(CC(=O)O)c3ccccc3n2c(=O)c1=O
[1]
  IC50: 13.5 µM

## O=C(O)Cc1nnc2n(Cc3ccccc3)c3ccccc3n2c1=O
[1]
  IC50: 5.44 µM

## Cc1ccc(Cn2/c(=N\NCC(=O)O)n(C(=O)C(=O)O)c3ccccc32)cc1
[1]
  IC50: 45.9 µM

## CCCn1/c(=N\NCC(=O)O)n(C(=O)C(=O)O)c2ccccc21
[1]
  IC50: 46.5 µM

## COc1ccc2c(C(=S)N(C)CC(=O)O)cccc2c1C(F)(F)F [TOLRESTAT]
Rattus norvegicus [13]
  Nuclear cataract: 43%
Rattus norvegicus [14]
  Nuclear cataract: 0%
Rattus norvegicus [15]
  Nuclear cataract: 0%
Rattus norvegicus [2]
  Nuclear cataract: 0%
Rattus norvegicus [3]
  Nuclear cataract: 0%
Rattus norvegicus [4]
  Nuclear cataract: 0%
Rattus norvegicus [16]
  Nuclear cataract: 0%
Rattus norvegicus [5]
  Nuclear cataract: 0%
Rattus norvegicus [17]
  Nuclear cataract: 47%
Rattus norvegicus [18]
  Nuclear cataract: 32%
Rattus norvegicus [19]
  Nuclear cataract: 23%
Rattus norvegicus [20]
  Nuclear cataract: 32%
Rattus norvegicus [6]
  Nuclear cataract: 0%
Rattus norvegicus [21]
  Nuclear cataract: 32%
Rattus norvegicus [7]
  Nuclear cataract: 0%
Rattus norvegicus [8]
  Nuclear cataract: 0%
Rattus norvegicus [9]
  Nuclear cataract: 0%
Rattus norvegicus [10]
  Nuclear cataract: 0%
[1]
  IC50: 0.05 µM
Rattus norvegicus [11]
  Nuclear cataract: 0%
Rattus norvegicus [22]
  Nuclear cataract: 47%
Rattus norvegicus [23]
  Nuclear cataract: 43%
Rattus norvegicus [12]
  Nuclear cataract: 0%
